The list is not random: actives were taken first. Their share in the collection is about 2.5%.
PRMT1 FP inh – PRMT1 methyltransferase inhibitors, primary screen, biochemical, fluorescence polarization; Protein arginine N-methyltransferase 1 (Homo sapiens), Q99873; recombinant PRMT1, activity-based probe fluorescence polarization; inhibition, % at 2.79 µM; 370,000 compounds, 1.3% hits;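 active = inhibition above about 21% made by adding two undisclosed values, limit read from the data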
HTRA1 inhibitor – HTRA1 serine protease inhibitors, primary screen, biochemical, fluorescence polarization, HTS. Q92743. recombinant HTRA1, FP-rhodamine activity-based probe. inhibition, % at 5.96 µM. 340,000 compounds, 0.5% hits; in the data active = inhibition above about 36%;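 note: 0% = enzyme with DMSO and 100% = wells lacking enzyme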
mABHD4 FP – ABHD4 inhibitors, primary screen, biochemical, fluorescence polarization, mouse | purified mABHD4, FP-Rh probe fluorescence polarization | inhibition, % at 8.92 µM | 370,000 compounds, 0.54% hits | AID 720543, 2013;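 active = inhibition exceeding the mean over every tested compound plus 3 SD, cut at about 30% in these data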;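 note: 0% = plate median of compound wells and 100% = S159A mutant with DMSO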
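Doses – 8.92 µM, single dose · Material – wild-type mouse ABHD4 protein · Replication – single well per compound (singlicate) · Measure – percent inhibition of probe binding, normalized to plate controls · Schedule – 45 min compound pre-incubation plus 60 min probe step, 25 °C · Detection – fluorescence polarization with parallel and perpendicular emission, 525/598 nm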
TCR CD3 inh – inhibitors of human TCR-CD3 interaction, primary screen, biochemical, fluorescence, TAMRA-labeled TCR probe. 360,000 compounds, 0.37% hits. inhibition, % at 9.4 µM. AID 651800, 2012. T-cell receptor (TCR); in the data active = inhibition above about 19%;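 note: recombinant mutant TCR 2C K166C tagged with TAMRA read by polarization; 0% = receptor in buffer alone and 100% = receptor with positive control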
SIAE primary – human SIAE inhibitors, primary screen, biochemical, fluorescence polarization, FP-Rh probe, 1536-well HTS; Sialate O-acetylesterase (Homo sapiens), Q9HAT2; SIAE FP-Rh probe binding; inhibition, % at 9.66 µM; 370,000 compounds, 0.69% hits;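 active = inhibition above a cutoff: mean of compounds within the control limits plus 3 SD of those, cut at about 17% in these data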;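 note: 0% = plate median of compound wells and 100% = probe without SIAE protein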
Target sequence (Q9HAT2 whole entry, looked up): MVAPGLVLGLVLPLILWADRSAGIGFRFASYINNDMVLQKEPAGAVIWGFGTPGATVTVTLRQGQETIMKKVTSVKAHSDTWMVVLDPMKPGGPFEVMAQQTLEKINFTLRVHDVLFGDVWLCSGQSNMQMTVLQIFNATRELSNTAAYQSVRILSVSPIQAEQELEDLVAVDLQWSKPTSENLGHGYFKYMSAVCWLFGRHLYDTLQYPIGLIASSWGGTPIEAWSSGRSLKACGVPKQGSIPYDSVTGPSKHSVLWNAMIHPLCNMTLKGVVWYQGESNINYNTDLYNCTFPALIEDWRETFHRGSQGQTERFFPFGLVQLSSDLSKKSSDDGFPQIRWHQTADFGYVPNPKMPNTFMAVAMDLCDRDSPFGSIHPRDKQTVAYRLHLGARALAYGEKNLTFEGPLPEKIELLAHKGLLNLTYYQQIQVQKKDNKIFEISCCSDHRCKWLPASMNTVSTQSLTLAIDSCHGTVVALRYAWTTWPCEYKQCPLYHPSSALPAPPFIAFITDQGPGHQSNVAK
Active calls of the source: *; . = no result given.

SMILES	PRMT1 FP inh	HTRA1 inhibitor	mABHD4 FP	TCR CD3 inh	SIAE primary
O=C(/C=C/c1ccco1)NC(=S)Nc1ccccc1O	21*	.	18	16	8
O=C(CSc1nnc(COc2ccccc2)n1-c1ccccc1)Nc1ccc2c(c1)OCCO2	4	.	-3	.	2
COc1ccc(Cn2cc(COC(=O)N3CCCC3)nn2)cc1	-4	.	5	.	1
COc1cc(NC(=O)CSc2ccc(-c3ccco3)nn2)cc(OC)c1	20	-15	-3	14	8
CCOC(=O)c1sc2cc([N+](=O)[O-])cc(SCC(=O)OC)c2c1N	23*	-3	27	-4	-3
COC(=O)CCC(=O)OC1(C)C(=O)C2=CN(CCc3ccccn3)C(c3ccc(OC)cc3)=CC2=C(Br)C1=O (stereo unspecified)	.	37*	.	.	.
CC(=O)c1c(N2CCOCC2)nc2ccc(Br)cc2c1-c1ccccc1	1	.	3	-5	19*
O=C(c1cccs1)N1CC[C@H]2[C@H](CCCN2Cc2cc(F)cc(F)c2)C1	2	.	-6	.	3
O=C(CN1C2=NCCN2c2ccccc21)c1ccc2c(c1)OCO2	-2	7	-1	-2	20*
COc1ccc(N(CC(=O)NCc2ccco2)S(=O)(=O)c2ccc(C)cc2)cc1OC	2	5	2	3	2
O=C(O)CSc1nc2ccccc2[nH]1	-2	5	-2	1	1
Cc1cc(C(=O)NNC(=O)/C=C/c2ccco2)c(C)o1	23*	-5	0	-3	-1
N#CC1=C(Nc2ccccc2Cl)SC(c2ccccc2O)NC1=O (stereo unspecified)	24*	-1	5	0	-3
COC(=O)[C@]12C[C@H](CC(=O)N3CCN(C(=O)c4ccco4)CC3)C(=O)N(Cc3ccco3)C1=C[C@H](COCc1ccccc1)O[C@@H]2C	-9	.	-1	.	1
O=C(O)C1CCN(c2ccc(Cl)nn2)CC1	-1	-3	1	-1	1
CSCCC(NC(=O)OCc1ccccc1)C(=O)NC(Cc1c[nH]c2ccccc12)C(=O)O (stereo unspecified)	6	.	-1	-2	4
Cc1ccc(CN(C)C(=O)c2cccc(S(=O)(=O)N3CCCC3)c2)o1	3	4	-3	4	0
COc1cc(C(=S)N2CCCC2)cc(Cl)c1OCC(=O)Nc1ccc(C)cc1C	22*	-30	-10	-7	-12
CC(=O)c1cccc(S(=O)(=O)NC2CC2)c1	23*	-1	3	-4	13
COc1ccc(NS(=O)(=O)c2ccc(N3CCCC3)c(NC(=S)Nc3cccc(C)c3C)c2)cc1	13	-2	9	3	3
COc1ccc(NC(=S)Nc2cc(C)[nH]n2)cc1Cl	15	-1	1	2	-1
S=c1[nH]nc(-c2ccc3ncccc3c2)n1-c1ccc2c(c1)OCCO2	-3	0	6	0	14
CCCCOCCCNC(=O)C[C@H]1C[C@@]2(C(=O)OC)C(=C[C@H](C(C)C)O[C@@H]2C2CC2)N(Cc2ccccc2)C1=O	-1	.	4	-5	2
COC(=O)C1=C(C)N(Cc2cccc(C(F)(F)F)c2)C(=NCc2ccc3c(c2)OCO3)NC1CCc1ccccc1 (stereo unspecified)	-1	.	16	-3	-1
C=CCN1C(=O)[C@@H](CC(=O)NCC23CC4CC(CC(C4)C2)C3)[C@]2(C(=O)OCC)CCCCC/C=C/12	8	.	5	.	3
SMILES	PRMT1 FP inh	HTRA1 inhibitor	mABHD4 FP	TCR CD3 inh	SIAE primary
CCOC(=O)CSc1ncnc2c1nnn2-c1ccc(F)cc1	1	4	-6	-5	1
CC(=O)c1ccc(N2CCN(S(=O)(=O)c3ccc4c(c3)NC(=O)CC(=O)N4)CC2)cc1	1	-5	4	6	-1
CC1(C)CC(=O)C=C(Nc2ccccc2NC(=O)c2cccc(F)c2F)C1	1	.	4	.	0
CS(=O)(=O)c1cccc(C(=O)Nc2ccc(-c3nc4ccccc4[nH]3)cc2)c1	3	-21	-13	2	-22
CCN(CC)C(=O)CC[C@H]1CC[C@]2(CCCN(C(=O)c3ccccc3)C2)O1	2	.	-3	.	-23
CC1CCc2c(sc(Nc3nc4c(F)cccc4s3)c2C(N)=O)C1 (stereo unspecified)	23*	-9	-3	-4	6
CCc1nc2ccc(C(=O)Nc3cc(-c4ccccc4)ccc3OC)cn2c1N(C)Cc1ccc(Cl)cc1	-4	.	4	-1	-4
COC(=O)C1=C(C)Nc2ccc(C)cc2S1	24*	6	-5	-10	-14
Nc1ccc(N)c(C(=O)O)c1	.	54*	.	.	.
Cc1cc(C(=O)Nc2ccc(Cl)c(Cl)c2)n(-c2ccccc2)n1	-1	.	-16	.	-20
COC(=O)[C@@]1(Cc2ccc(F)cc2)[C@H]2c3cc(C(=O)N4CCCC4)n(Cc4ccc(C)o4)c3C[C@H]2CN1C(=O)c1ccccc1	24*	.	2	-9	2
C/C=C/C=C\C(=O)Nc1cccc(C2=NOC3(C2)C[C@@H](C(N)=O)N(C(=O)c2cc([N+](=O)[O-])cc([N+](=O)[O-])c2C)C3)c1 (stereo partly specified)	24*	-16	-4	-1	-7
COc1ccccc1C(=O)Nc1ccccc1SC(=O)c1ccccc1OC	52*	-10	-12	1	-21
Cc1ccc(C(=O)NC(=S)NNS(=O)(=O)c2ccc(C)cc2)cc1	23*	0	22	5	1
CCCc1nc2ccccc2c(C(=O)OCC(=O)NCc2ccco2)c1CC	9	-12	-2	-7	-7
Cc1ccc(C2C3CN(C(C)C)CC=C3C(C#N)=C(N)C2(C#N)C#N)cc1 (stereo unspecified)	40*	3	34*	8	1
O=c1oc2ccc(NS(=O)(=O)c3cccc4cccnc34)cc2s1	77*	22	-39	-6	14
O=C(Cn1nnc(-c2ccncc2)n1)Nc1ccc(F)cc1F	1	.	5	.	5
C=CCCC(=O)N(Cc1ccccc1)c1ccccc1C(=O)Nc1cc(OC)ccc1OC	-1	.	-3	.	3
Cc1ccc2cccc(NC3OC(=O)c4ccccc43)c2n1 (stereo unspecified)	1	14	7	10	19*
C/C(=C(/CCO)SSCC1CCCO1)N(C=O)Cc1cnc(C)nc1N (stereo unspecified)	24*	-2	-50	-3	0
COc1ccc(NC(=S)NNc2ccc(C(=O)O)cc2)cc1	21*	-1	22	0	0
COC(=O)[C@]12C[C@H](CC(=O)N3CCN(C(=O)c4ccco4)CC3)C(=O)N(Cc3ccccc3)C1=C[C@H](COCc1ccccc1)O[C@@H]2C	2	.	3	.	-10

Bioassay records: PubChem BioAssay, The Scripps Research Institute Molecular Screening Center
